# In the EternaBench riboswitch data:
# System: MS2 coat protein
# Experiment: apparent Kd, MS2 coat protein; higher = weaker binding; RNA-MaP array; FMN 200 µM where present
# Method in brief: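 Stalled E. coli RNA polymerase transcribed each design on Illumina sequencing-chip clusters. The clusters were titrated with SNAP-549-labelled MS2 coat protein, starting at 0.7 or 1.5 nM and doubling up to 3 µM, first without ligand and then with constant ligand, in 100 mM Tris-HCl pH 7.5, 80 mM KCl, 4 mM MgCl2, BSA, DTT, yeast tRNA and Tween-20. Green signal was normalised to red-channel RNA signal and to the control-cluster median Fmax. The apparent Kd is the median of filtered binding-curve fits made for each cluster.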
# [1] = designed as: ON switch for flavin mononucleotide, no ligand
# [2] = ligand present: flavin mononucleotide, designed as: ON switch for flavin mononucleotide
# [3] = designed as: OFF switch for flavin mononucleotide, no ligand
# [4] = ligand present: flavin mononucleotide, designed as: OFF switch for flavin mononucleotide
Sequence,apparent Kd [1],apparent Kd [2],apparent Kd [3],apparent Kd [4]
GCACGAGACUAAGGAUAUGGAGUGUCUACAUUAAACAUGAGGAUCACCCAUGUAGAGAGUACGAUUCAGAAGGUAGAGACGUGC,48.6 nM,22.1 nM,–,–
AAUUUAAAGGGAGGAUAUACAUGAGGAUCACCCAUGUAAUAAUAUGAUAUUUUUUUUGUAUGAGUGUAGAAGGCCCAAAUAAAA,–,–,51.6 nM,61 nM
AAGUAGGGAGGAUAUACAUAGAUACAGAUUCGUGUAGAACUACAUGAGGAUCACCCAUGUAGAAGGCCCUAAUA,–,–,18.1 nM,41.6 nM
UUGUUAUAUGUAGGAUAUGCAUAUUAUUAUUAUGCAGAAGGACAUGAGGAUCACCCAUGUAUAUUAUUAUUAUAUGUUAUAUAU,–,–,23.8 nM,29.8 nM
UUUGUGUGAGGAUAUUAAUUGCAAGCGAAUAGGCUUGUGAUUGAGAAGGCACAUGAGGAUCACCCAUGUUCCUU,–,–,18.1 nM,151 nM
UAGAGUCGCGUCAGGAUAUACCACUUAACCCAGUAGUAGAAGGGACAUGAGGAUCACCCAUGUCGGUGUUAGCC,–,–,23.2 nM,26.2 nM
CUAACACAUGAGGAUCACCCAUGUUAGGAUAUUAGUACUAUUUACCACAUAAUGGCACUGAGAAGGAGCGGGUA,–,–,29.3 nM,31.3 nM
UUAAUUAUACAAGGAUAUCUAUUGUUAUUUCGACUUACAUGAGGAUCACCCAUGUUAAUAUAUUUAGAGAAGGUGUAUUUUCAG,86.8 nM,36.5 nM,–,–
AAGACAUGAGGAUCACCCAUGUAAAGACCGGUCAAUCAAUGUGAGGAUAUUCCAUAAUUGAUAGGGAAGAAGGCACUGGGUUGA,106 nM,50.2 nM,–,–
AAAACCUCAUGAGGAUAUCCAACAUGAGGAUCACCCAUGUUAGUCUCAGUACUAGAUACUUGAGAGGAGAAGGCAUGCCAGGGC,97 nM,31.6 nM,–,–
CUUUUGUGAGGAUAUCAGUAGUAAAAAUAUAAAAUUACUACUGAGAAGGCACAUGAGGAUCACCCAUGUUCCUC,–,–,39.7 nM,244 nM
AACUCACAUGAGGAUCACCCAUGUGAGGAUAUGAUACUAUGUACUUCGGUACAUAGUAUCAGAAGGCAUGUGGA,–,–,14.4 nM,18.9 nM
CCAAGGAGAGGAUAUACACGGUUAUGGCCUCUUGAGUGGCGACAUGAGGAUCACCCAUGUAGAAGGCUCAGGGC,–,–,20.2 nM,57.4 nM
AGACUGAAGCAAGGAUAUUGUAAAGUUAUCGUACAAGAAGGUGCUGUUUAUGUCUCUUUACAUGAGGAUCACCCAUGUUUUUAA,22.6 nM,24.2 nM,–,–
GGAGACCUCACAGGAUAUGCUGGACUUUGUCCAGCAGAAGGGUGAAUACAUGAGGAUCACCCAUGUGGUCUCCAAAUAUUUAAU,1170 nM,75.3 nM,–,–
AGCUGUGGCCAAGGAUAUCUAACCUUAAAUACCGACGUAUAGUCGGACAUGAGGAUCACCCAUGUGGAGAAGGUGGUCUCAGCA,–,–,25.3 nM,37.3 nM
ACUGUUUGAUUCCUCUUAUACAUGAGGAUCACCCAUGUUAUCGAGGAUAUGCAUUAGAGUGUUUAGCAGAAGGCGAUGUAAUUG,–,–,6.84 nM,19.9 nM
UUCAGCUCGUGAGGAUAUACAUGUGCUGGAAACAGCACUAUUAAAUUCACAUGAGGAUCACCCAUGUAGAAGGCACGAGCUGAG,–,–,15.4 nM,18.7 nM
AAAGAAGCACUUGGAACCGGACAAUGAGAAGGCCACGCACAUGAGGAUCACCCAUGUAAAGCUAUGGAGGAUAUCAUGAUGGAU,46.4 nM,6.73 nM,–,–
AAGCUAACCACAGGAUAUCCACAUGAGGAUCACCCAUGUUGCUGAAGAGCAGGAGAAGGGUGGUGGGCAGAGUGCGCUGUCGUG,53.5 nM,8.75 nM,–,–
AUUUCAAUUGUUUACAUGAGGAUCACCCAUGUCAUAAGUCAUGAGGAUAUGGUAUUGUAGUUAUUCCAGAAGGCAUAUAGCUUA,38.5 nM,14.4 nM,–,–
GUCAUCGCAUGAGGAUAUGGCACCGUUUCGGUGCCAGAAGGCAUGUCAAAUGACAUGAGGAUCACCCAUGUAGUUAAGAUGGCA,229 nM,17 nM,–,–
UCUUUAUAGAUCCAUUUUAACUACAUGAGGAUCACCCAUGUGCAGGAUAUCGAUUGUUUUACUUUCGAGAAGGGCAAAUUCAGC,–,–,57.6 nM,131 nM
AGAUUACGAGGAUAUCGAGUUUAGUACAUGAGGAUCACCCAUGUUAUCCAGGUCUCGUUUCGAGAAGGCGUGAUUC,–,–,256 nM,92.3 nM
AAGGAGUGAGGAUAUGCUGCUCGUCACUUGCGUGAUGAGUAGCAGAAGGCACAUGAGGAUCACCCAUGUAAAGA,–,–,44.9 nM,54.5 nM
GCGAUUGCGUAGAAGGUACAAUAUAUUUCAUUGUAAGGAUAUACUUACAUGAGGAUCACCCAUGUUAAUGGAAUUUGCAAUCGC,74.1 nM,28.9 nM,–,–
ACAGUAUAUGUAGGAUAUCGUUGGUUAGAUAGGCGAGAAGGGCAUAGUACAUGAGGAUCACCCAUGUGUUGGUCCUCGCAGAAA,–,–,454 nM,237 nM
CUAUUUAGUGCCUCAUGUACAUGAGGAUCACCCAUGUUAACUUAGGAUAUAUUUAUAUUGAUAGAGUAGAAGGAAGUACUAUUG,–,–,70.2 nM,61 nM

Sequence,apparent Kd [1],apparent Kd [2],apparent Kd [3],apparent Kd [4]
GGAUAGGACAGAGGAUAUCCGUGCUAGAGAUACUAGCAAAAUUUCCUCACAUGAGGAUCACCCAUGUAGAAGGCUGUCCUAUCG,–,–,5.98 nM,11.7 nM
GGUACUCAAAGAGUACCAAUACGAACAUGAGGAUCACCCAUGUAGGAUAUGCUACUCAAAGAGUAGCAGAAGGACAUGUGCCUC,–,–,418 nM,38.5 nM
UAAAAGCUAGGAUAUACAUGAGGAUCACCCAUGUCACGGGUGCCACACCGAAAGGUGCGUAGAAGGAGCCCAAA,–,–,38.6 nM,103 nM
GGUGCGUAUGUGAGGAUAUGCUGGUCCUUGGAUCGGCAGAAGGCACAUGAGGAUCACCCAUGUGGUGUCGUACA,–,–,411 nM,34.7 nM
GCACGGCAUGUAGGAUAUCGAGCUCCGGGAGCUCGAGAAGGACAUGAGGAUCACCCAUGUGCUCACAGUGAGUGAGCGCUGUGC,–,–,23.9 nM,93.5 nM
CUCAGACAUGAGGAUCACCCAUGUGAGGAUAUGAUGCAGCAGUGGUCUACGCUGUGCAUCAGAAGGCACAUGUG,–,–,36.5 nM,12.5 nM
GUAGCUUUCCGAGGAUAUUCAGGGCGUGGAUAUACAUGAGGAUCACCCAUGUGGCGGAAGCCUAGGGAGAAGGCGGGCUGCUUC,47.7 nM,19 nM,–,–
ACGACGAAAGUCGAACGAUGUACGAGAAGGACAUGAGGAUCACCCAUGUUAUCUGUAAUAGACAUGUAGGAUAUCGUACAUCGA,–,–,8.26 nM,26.6 nM
GGAAAACAUGAGGAUCACCCAUGUGAGGAUAUGAGCGUCUAGUUGAGAGAUUGGACGCUCAGAAGGCACAUGCC,–,–,28.5 nM,247 nM
CACAAGAAAGUCGAAGGUUGAAGUAGAAGGACUACAACAUGACAUGAGGAUCACCCAUGUGCUAAGUAGGAUAUGCUUUAAUCG,–,–,5.63 nM,5.47 nM
AAGAUGCGGGUAGGAUAUGGAGAGAAAGAAAGACCAGAAGGACUGGUCACACAACAUGAGGAUCACCCAUGUGUGUGUUGCGAA,–,–,11.8 nM,8.91 nM
GGCUCCGCUCGAGGAUAUAGCUGCAUGUAGUGUCCUGAGGCACAUGAGGAUCACCCAUGUGUAGGCUAGAAGGCGACGGAAGCU,–,–,142 nM,176 nM
CGCUAUGACAUAGGAUAUUGAUACAUGAGGAUCACCCAUGUCAACCAUGAAGCUCGAAUUGUUGACAAGAAGGAUGUGGUAGCG,157 nM,72.9 nM,–,–
CCAGAGGUCACAGGAUAUGACUCGUCCAAUUGGUCAGAAGGGUGAAUCACAUUAUGUAUACAUGAGGAUCACCCAUGUCCUACG,64.4 nM,165 nM,–,–
AGUUAAUAUCGAGGAUAUCCUCAGAAACAUGAGGAUCACCCAUGUAGAAUGGGAGAAGGCGAUAUUAACAGCAUGUUACAUGCA,182 nM,27.9 nM,–,–
AAAGGACAUGAGGAUCACCCAUGUGAGGAUAUGCUCUACGAACGAAUACACAUGAGAAGCAGAAGGCACAUAAG,–,–,151 nM,247 nM
AAAAUGUGUACAUGAGGAUCACCCAUGUAUCGACUCCAAAGCAAGGAUAUGAUCAUGGGAAUUGGUCAGAAGGUGCAGGGUCUG,205 nM,25.8 nM,–,–
UAUAAACAUGAGGAUCACCCAUGUAAUAAUAUGGGAGGAUAUCAGAAUUUAUUUAUUUAAUGAGAAGGCCUAAUAU,627 nM,43.2 nM,–,–
CACAGGGAUUCAGGAUAUAUUAGCCGAGGCCGCGUAGAAGGGAAAUCCUGACAUGAGGAUCACCCAUGUUAACCCACUUUCCAU,28.2 nM,28.8 nM,–,–
UUCUUUCCUCAUGUACAUGAGGAACAUGAGGAUCACCCAUGUAGAAGGAUUUCCCUUAAAUUAAAAUAGGAUAUACAUAUAUUU,–,–,27.9 nM,24.7 nM
GGUAUACAUGAGGAUCACCCAUGUCGUAUGACAUGAGGAUAUGUACAGACUUCGGUCUGUACAGAAGGCGUGUGUC,362 nM,158 nM,–,–
GUGCCUUGGGAGAAGGUUAUUAGCAAAGCUAUUAAAGGAUAUUCAUACCGGAAACGGACAUGAGGAUCACCCAUGUGGCACAAA,1630 nM,122 nM,–,–
GUGCAUACGUGAGGAUAUGUAUUAGAUAGUGGUACAGAAGGCAUGUCAGAUGACAUGAGGAUCACCCAUGUUGGCACAAUGCGC,137 nM,30.5 nM,–,–
GAUCCUUCUGUUAGGAUAUGCUUUGGGCUUCCGCAGCAGAAGGAACAUGAGGAUCACCCAUGUUCGAUGCCGUC,–,–,60.4 nM,59.9 nM
AGCAUGUGAGGAUAUGUGACCCUCGUCCGAAGGAUGAGGGAAUAGAAGGCACAUGAGGAUCACCCAUGUGAUGA,–,–,54.1 nM,156 nM
GUUAUAAAGGUAGGAUAUUGUAUUAUAAUUAAAUAAGAAGGAUCUCACAUGAGGAUCACCCAUGUAAGAGGAUCACCCAUGUAG,–,–,20.1 nM,14.6 nM
UUACCUCAUGAGAAGGACAUGAGGAUCACCCAUGUAGGAUAUCAUGGGUCAGUGGAAUUGAAUCUUCGGAUUCAAUAACUCUAC,140 nM,44 nM,–,–
